In data set [1] the target is T1, Sodium- and chloride-dependent glycine transporter 1 (Homo sapiens, UniProt P48067).
T1 sequence (P48067 whole entry): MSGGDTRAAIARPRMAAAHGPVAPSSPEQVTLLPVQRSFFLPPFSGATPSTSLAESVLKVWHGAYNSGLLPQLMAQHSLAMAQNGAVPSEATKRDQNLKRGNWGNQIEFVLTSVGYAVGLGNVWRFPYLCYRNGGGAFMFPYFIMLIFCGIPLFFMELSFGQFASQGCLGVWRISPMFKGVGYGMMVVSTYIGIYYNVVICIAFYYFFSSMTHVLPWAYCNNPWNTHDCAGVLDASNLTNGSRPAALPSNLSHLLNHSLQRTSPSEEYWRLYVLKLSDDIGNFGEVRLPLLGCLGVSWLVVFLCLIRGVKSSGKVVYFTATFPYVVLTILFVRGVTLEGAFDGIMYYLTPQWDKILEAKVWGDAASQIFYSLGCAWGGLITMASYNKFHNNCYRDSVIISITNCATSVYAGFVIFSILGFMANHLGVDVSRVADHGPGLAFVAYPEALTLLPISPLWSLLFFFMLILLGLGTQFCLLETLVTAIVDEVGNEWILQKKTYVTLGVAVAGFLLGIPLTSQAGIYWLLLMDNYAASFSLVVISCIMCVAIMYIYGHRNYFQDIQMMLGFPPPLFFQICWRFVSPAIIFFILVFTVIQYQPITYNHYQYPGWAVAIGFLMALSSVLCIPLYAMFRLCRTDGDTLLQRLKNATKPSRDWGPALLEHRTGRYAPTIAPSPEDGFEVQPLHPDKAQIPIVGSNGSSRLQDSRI
The data set can be described thus: Inhibition of human GlyT1 expressed in cells assessed as [3H]glycine uptake. The format is cell-based. The procedure, abridged:
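[³H]-glycine uptake inhibition in cells transfected with human GlyT1. EC₅₀ values are the average of at least two independent experiments.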

Data set [2] in a line: Octanol-phosphate buffer partition coefficient, log D of the compound at pH 7.4. It is filed as physicochemical. The procedure, abridged:
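Distribution coefficient measured between 1-octanol and phosphate buffer at pH 7.4.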

Data set [3] is described as follows: Solubility of the compound at pH 6.5 by lyophilization solubility assay. As to conditions: buffer. It is filed as physicochemical. In a few lines:
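Lyophilization solubility assay. DMSO solution of compound is lyophilized, dissolved in 0.05 M phosphate buffer pH 6.5, stirred 1 h, then shaken 2 h.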

Data set [4] in a line: Permeability of the compound by PAMPA. The format is physicochemical. As to conditions: read-out: permeability. (In PAMPA a lipid-coated filter parts donor from acceptor wells.)
Data set [5] can be described thus: Intrinsic clearance in human liver microsomes. The format is ADME. The following applies: read-out: CLH.
In data set [6] the test system is MDR1A (P-gp). The data set can be described thus: Efflux ratio of permeability in pig LLC-PK1 cells expressing mouse MDR1A. The format is ADME, cell-based, Sus scrofa. In a few lines: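 Efflux ratio measured in LLC-PK1 cells stably expressing human MDR1 or mouse MDR1A.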
The test system of data set [7] is Salmonella typhimurium. In words: Genotoxicity in Salmonella typhimurium by Ames test. The format is toxicity, organism-based. As to conditions: salmonella enterica subsp. enterica serovar typhimurium. Background: In the Ames test, an excess of revertant colonies over the control signals mutagenicity.
The nature of data set [8]: Dissociation constant, pKa of the compound by capillary electrophoresis. The format is physicochemical. In a few lines:
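pKa determined by capillary electrophoresis.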

Data set [9] in a line: Clearance in mouse at 1.7 mg/kg, iv. The format is ADME, organism-based. On the set-up: dose 1.7 mg/kg, route intravenous. As to conditions: in vivo. The procedure, abridged: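 Mouse PK, single iv dose of 1.7 mg/kg. Values are the average of two independent experiments.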
Data set [10] relates to Striatum. In words: Maximal induction of extracellular glycine level in rat striatum at 10 mg/kg, po relative to basal level. It is filed as functional. In a few lines: (§1)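 Rat striatal microdialysis after a 10 mg/kg oral dose. Extracellular glycine measured as fold over basal levels, with sampling stopped at 3 h. Plasma and brain exposures determined at 3 h post-dose. n = 6.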

Data set [11] concerns Striatum. In words: Induction of extracellular glycine level in rat striatum at 10 mg/kg, po after 3 hrs relative to basal level. It is filed as functional. In a few lines: as §1
Data set [12] has as its target T2, Sodium- and chloride-dependent glycine transporter 1 (Mus musculus, UniProt P28571).
T2 sequence (P28571 whole entry): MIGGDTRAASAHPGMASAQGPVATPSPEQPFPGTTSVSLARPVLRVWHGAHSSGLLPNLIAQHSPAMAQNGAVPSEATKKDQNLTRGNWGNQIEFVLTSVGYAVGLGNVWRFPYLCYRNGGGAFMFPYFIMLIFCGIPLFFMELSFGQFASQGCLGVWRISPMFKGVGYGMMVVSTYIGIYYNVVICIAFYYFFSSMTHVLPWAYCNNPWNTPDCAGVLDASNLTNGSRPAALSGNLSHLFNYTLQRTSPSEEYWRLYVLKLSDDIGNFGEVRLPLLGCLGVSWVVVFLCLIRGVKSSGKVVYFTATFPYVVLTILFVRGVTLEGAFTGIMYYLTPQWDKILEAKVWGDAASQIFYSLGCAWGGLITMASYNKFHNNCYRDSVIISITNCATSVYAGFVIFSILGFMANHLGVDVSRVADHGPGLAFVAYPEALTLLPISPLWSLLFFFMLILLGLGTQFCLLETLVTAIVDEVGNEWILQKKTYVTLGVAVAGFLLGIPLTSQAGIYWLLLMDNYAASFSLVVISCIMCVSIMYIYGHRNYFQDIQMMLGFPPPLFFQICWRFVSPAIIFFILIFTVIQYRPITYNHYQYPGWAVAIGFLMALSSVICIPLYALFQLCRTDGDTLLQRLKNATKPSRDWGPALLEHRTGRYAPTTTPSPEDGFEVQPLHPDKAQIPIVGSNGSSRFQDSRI
In words: Inhibition of mouse GlyT1.

For data set [13], the target named is T3, Sodium- and chloride-dependent glycine transporter 2 (Homo sapiens, UniProt Q9Y345).
T3 sequence (Q9Y345 whole entry): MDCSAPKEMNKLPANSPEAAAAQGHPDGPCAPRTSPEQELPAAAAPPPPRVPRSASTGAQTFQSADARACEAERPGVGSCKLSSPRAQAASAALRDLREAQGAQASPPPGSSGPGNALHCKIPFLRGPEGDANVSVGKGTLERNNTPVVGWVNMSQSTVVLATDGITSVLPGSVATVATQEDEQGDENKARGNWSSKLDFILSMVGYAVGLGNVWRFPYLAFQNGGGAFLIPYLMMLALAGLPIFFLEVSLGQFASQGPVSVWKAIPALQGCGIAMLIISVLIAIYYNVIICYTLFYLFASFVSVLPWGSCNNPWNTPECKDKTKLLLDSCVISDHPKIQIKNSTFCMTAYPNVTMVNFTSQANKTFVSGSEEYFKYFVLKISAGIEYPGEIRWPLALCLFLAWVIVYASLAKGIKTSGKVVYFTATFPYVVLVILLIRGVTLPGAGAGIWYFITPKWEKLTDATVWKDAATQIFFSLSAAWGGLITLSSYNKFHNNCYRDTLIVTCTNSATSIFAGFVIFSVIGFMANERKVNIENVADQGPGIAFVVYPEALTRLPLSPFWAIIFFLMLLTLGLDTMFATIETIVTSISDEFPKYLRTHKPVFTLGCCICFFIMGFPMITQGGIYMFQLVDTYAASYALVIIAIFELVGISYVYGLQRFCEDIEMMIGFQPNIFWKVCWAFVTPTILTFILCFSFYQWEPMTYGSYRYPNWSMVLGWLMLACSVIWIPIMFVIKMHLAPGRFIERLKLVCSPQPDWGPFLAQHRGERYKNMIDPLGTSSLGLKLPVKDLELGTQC
The data set can be described thus: Inhibition of human GlyT2 expressed in cells assessed as [3H]glycine uptake. The format is cell-based.

Values after ≈ are worked out from the molar mass of the structure shown.

As for `COc1cc(C(F)(F)F)cc(SC)c1C(=O)N[C@@]1(c2ccccc2)CCCN(C)C1`, the EC50 – broadly, the concentration giving half of the maximal effect – in data set [1] was 0.01 µM; in data set [12], 0.005 µM; in data set [13], 15 µM. In addition, the logD – broadly, the decadic logarithm of the distribution of all forms, ionised or not, between an organic phase and buffer at a given pH – in data set [2] stood at 3.12. Moreover, the solubility (commonly the concentration that dissolves in the medium under given conditions) in [3] stood at 0.147 mg/mL (≈ 335 µM). Moreover, the Papp in [4] is 74 nm/s. Besides, the microsomal CLint in [5] turned out to be 19 µL/min/mg. Further, the efflux ratio (as a rule, the permeability from basolateral to apical divided by that in the opposite direction, in the common usage) in data set [6] amounted to 1.5. Besides, the Activity result in data set [7] is reported as “Non-toxic”. Also, in data set [8], the pKa – broadly, the negative logarithm of the acid dissociation constant – was 7.72. The clearance (usually the rate of elimination divided by the concentration) in [9] came to 3.24 L/h/kg. The “fold change (FC)” value was 1.7 in [10] and 1.5 in data set [11].

The record behind these values is ChEMBL document CHEMBL3259663, “3-Amido-3-aryl-piperidines: A Novel Class of Potent, Selective, and Orally Active GlyT1 Inhibitors” (ACS Med Chem Lett, 2014).
